ChEMBL document CHEMBL5131571, “Design, Synthesis, and Evaluation of Lung-Retentive Prodrugs for Extending the Lung Tissue Retention of Inhaled Drugs” (J Med Chem, 2022)

Legend:
[1] = Drug metabolism in rat lung homogenate assessed as 1-(((S)-2-Amino-3,3-dimethylbutanoyl)oxy)ethyl-4-(2-hydroxy-2,2-diphenylacetoxy)piperidine-1-carboxylate Hydrochloride intermediate formation at 1500 ng/ml by MS/MS analysis; format: ADME, tissue-based; details: tissue homogenate
In short: (§1)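 Wistar Han rat lung homogenized, then diluted 1 in 4 by mass with water (pH 6.8). Incubated at nominal 1500 ng/mL, 37 °C. Breakdown followed over 1500 min by MS/MS against authenticated samples of prodrug, intermediate and parent.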

[2] = Drug metabolism in rat lung homogenate assessed as piperidin-4-yl-2-hydroxy-2,2-diphenylacetate formation at 1500 ng/ml by MS/MS analysis; format: ADME, tissue-based; details: tissue homogenate; in short: as §1
[3] = Drug metabolism in rat lung homogenate assessed as 1-(((R)-2-amino-3,3-dimethylbutanoyl)oxy)ethyl 4-(2-hydroxy-2,2-diphenylacetoxy)piperidine-1-carboxylate intermediate formation at 1500 ng/ml by MS/MS analysis; format: ADME, tissue-based; details: tissue homogenate; in short: as §1
[4] = Drug concentration in lung of Crl Sprague-Dawley rat at 0.2 mg/kg, IT measured at 24 hrs by LC-MS/MS analysis; format: ADME, organism-based; details: read-out: Ct
In short: (§2)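 Male Sprague Dawley rats, n = 3 per time point, given a single intratracheal dose of 0.2 mg/kg at 1 mL/kg in 5% ethanol in pH 6.5 PBS. Serial blood into EDTA, centrifuged for plasma. At 24 h, lungs taken after CO2 euthanasia, rinsed, blotted, weighed, snap-frozen and homogenized. Methanol/acetonitrile protein precipitation with imipramine internal standard. Quantified by LC–MS/MS.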

[5] = Plasma concentration in Crl Sprague-Dawley rat at 0.2 mg/kg, IT measured at 3 to 24 hrs by LC-MS/MS analysis; format: ADME, organism-based; details: in vivo, other, time 3-24 hrs; in short: as §2
[6] = Plasma concentration in Crl Sprague-Dawley rat at 0.2 mg/kg, IT measured at 0.5 hrs by LC-MS/MS analysis; format: ADME, organism-based; in short: as §2
[7] = Protein binding to Crl Wistar Han rat lung homogenate assessed as free fraction by mass spectroscopic analysis; format: ADME, tissue-based
In short: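 Rapid equilibrium dialysis of spiked 1 in 4 Wistar Han rat lung homogenate (1000 ng/mL) against pH 6.5 PBS, 4 h, 37 °C, orbital shaking. Recovery and time-0/240 matrix controls included. Samples matrix-matched 1:1, MeCN precipitation with labetalol/reserpine internal standards, MS quantification. Triplicate, mean ± SD.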

[8] = Plasma concentration in Crl Sprague-Dawley rat at 0.2 mg/kg, IT measured at 2 hrs by LC-MS/MS analysis; format: ADME, organism-based; in short: as §2
[9] = Plasma concentration in Crl Sprague-Dawley rat at 0.2 mg/kg, IT measured at 0.25 hrs by LC-MS/MS analysis; format: ADME, organism-based; in short: as §2
[10] = Plasma concentration in Crl Sprague-Dawley rat at 0.2 mg/kg, IT measured at 1 hr by LC-MS/MS analysis; format: ADME, organism-based; in short: as §2
[11] = Stability of compound in PBS at pH 6.5 assessed as half life by LC-MS analysis; format: physicochemical
In short: (§3)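 1000 ng/mL final (from 200 μg/mL D6-DMSO stock) in prewarmed matrix at 37 °C with continuous shaking, triplicate. Matrices: pH 6.5 or 7.4 phosphate buffer, 1 in 4 water-diluted Wistar Han lung homogenate (pH 6.8), or fresh rat blood. Timed aliquots quenched in MeCN with labetalol/reserpine internal standards. Half-life by MS, mean ± SD.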

[12] = Stability in Crl Wistar Han rat lung homogenate at pH 6.8 assessed as half life by mass spectroscopic analysis; format: ADME, tissue-based; in short: as §3
[13] = Stability of compound in PBS at pH 7.4 assessed as half life by LC-MS analysis; format: physicochemical; in short: as §3
[14] = Stability in Crl Wistar Han rat blood at pH 7.2 assessed as half life by mass spectroscopic analysis; format: ADME, tissue-based; in short: as §3

Structure (SMILES) | Drug metabolism [1] | Drug metabolism [2] | Drug metabolism [3] | concentration at 24 h [4] | Cp [5] | concentration at 0.5 h [6] | fraction unbound [7] | concentration at 2 h [8] | concentration at 0.25 h [9] | concentration at 1 h [10] | half-life [11] | half-life [12] | half-life [13] | half-life [14]
CC(OC(=O)[C@@H](NC(=O)[C@@H](N)CCCCN)C(C)(C)C)OC(=O)N1CCC(OC(=O)C(O)(c2ccccc2)c2ccccc2)CC1.Cl.Cl (stereo not given in full) | Metabolite_Detected | Metabolite_Detected | – | – | – | – | – | – | – | – | – | – | – | –
CC(OC(=O)[C@H](NC(=O)[C@@H](N)CCCCN)C(C)(C)C)OC(=O)N1CCC(OC(=O)C(O)(c2ccccc2)c2ccccc2)CC1.Cl.Cl (stereo not given in full) | – | Metabolite_Detected | Metabolite_Notdetected | 20000 ng/mL | 1 ng/mL | 1.63 ng/mL | 0.005 | 1.25 ng/mL | 2.03 ng/mL | 2.1 ng/mL | – | – | – | –
CC(OC(=O)C[C@@H](N)CCCCN)OC(=O)N1CCC(OC(=O)C(O)(c2ccccc2)c2ccccc2)CC1.Cl.Cl (stereo not given in full) | – | – | – | – | – | – | – | – | – | – | 1750 min | 186 min | 354 min | 18 min
